According to ChEMBL document CHEMBL1255424, “Antistaphylococcal activity of ACHN-490 tested alone and in combination with other agents by time-kill assay” (2010):

Tests used:
Format in all cases: functional
Staphylococcus aureus [1] = experiment: Antibacterial activity against vancomycin-intermediate Staphylococcus aureus isolate 1016 after 24 hrs by modified broth macrodilution method; conditions: isolate 1016, 24 h
Summary of the method: (§1)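 MIC read after 24 h incubation by modified broth macrodilution, validated per CLSI recommendations, against recent clinical MRSA isolates (hospital- and community-acquired, hVISA, VISA, VRSA). Daptomycin tests ran in Mueller-Hinton broth with added calcium.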

Staphylococcus aureus [2] = experiment: Antibacterial activity against vancomycin-intermediate Staphylococcus aureus after 24 hrs by modified broth macrodilution method; summary of the method: as §1
Staphylococcus aureus [3] = experiment: Antibacterial activity against vancomycin-intermediate Staphylococcus aureus isolate 1006 after 24 hrs by modified broth macrodilution method; conditions: isolate 1006, 24 h; summary of the method: as §1

Measured: MIC

CC(=O)NC[C@H]1CN(c2ccc(N3CCOCC3)c(F)c2)C(=O)O1 [LINEZOLID]
1 µg/mL: all assays above
